Test results published in paper PMC6843711 (ACS Omega, 2019).

How the values were obtained:
[1] = DPPH free radical scavenging assay
How it was run: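 Methanolic test compound at 0.2–1.0 μg/mL was mixed with 0.004% methanolic DPPH and kept in the dark for 30 min. Absorbance was read at 517 nm. Compound solution without DPPH served as blank and DPPH alone as control. Percent inhibition was derived from absorbance with and without antioxidant. Each measurement was repeated three times.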

[2] = system: diabetic mice; assay: Blood glucose levels in diabetic mice; type: in vivo; conditions: LOQ = 20 mM
How it was run: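 Male mice (about 20 ± 2 g) were randomised into eight groups (n = 5). After an 18 h fast, diabetes was induced with a single ip alloxan dose of 50 mg/kg in 0.5 mL, and diabetic animals served as positive control. Test compound was given ip in 0.5 mL for 1 week, with saline as negative control. Cardiac blood was drawn under diethyl ether, and serum (600g, 15 min) was assayed for glucose. Triplicate; mean ± SD; Kruskal–Wallis, p < 0.05.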

[3] = system: diabetic mice; assay: Hematological study in vivo; conditions: ip; for Alb / Chlst / Cr / TG / UA: serum
How it was run: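 Alloxan-diabetic male mice (single 50 mg/kg ip after 18 h fast; n = 5 per group) received test compound ip for 1 week, with a saline group as control. Cardiac blood was drawn under diethyl ether into 10% EDTA for automated haematology (RBC, WBC, Hb, MCV, MCH, MCHC, PLT, RDW, HCT) and into plain tubes. Serum (600g, 15 min) was assayed for albumin, uric acid, glucose, triglyceride and cholesterol. Triplicate; mean ± SD; Kruskal–Wallis.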

[4] = read-out: IC50, inhibition of CuSO4-induced oxidation of human LDL; cited from earlier work

| Molecule | Inhibition percent (%), DPPH scavenging ([1]; conc. 0.2 μg mL^–1) | Inhibition percent (%), DPPH scavenging ([1]; conc. 0.4 μg mL^–1) | Inhibition percent (%), DPPH scavenging ([1]; conc. 0.6 μg mL^–1) | Inhibition percent (%), DPPH scavenging ([1]; conc. 0.8 μg mL^–1) | Inhibition percent (%), DPPH scavenging ([1]; conc. 1.0 μg mL^–1) | Mean blood glucose level ([2]; conc. 0.3 mM) | Mean blood glucose level ([2]; conc. 0.5 mM) | HB ([3]; dose 0.3 mM) | HCT ([3]; dose 0.3 mM) | MCH ([3]; dose 0.3 mM) | MCHC ([3]; dose 0.3 mM) | MCV ([3]; dose 0.3 mM) | RBC ([3]; dose 0.3 mM) | RDW ([3]; dose 0.3 mM) | WBC ([3]; dose 0.3 mM) | HB ([3]; dose 0.5 mM) | HCT ([3]; dose 0.5 mM) | MCH ([3]; dose 0.5 mM) | MCHC ([3]; dose 0.5 mM) | MCV ([3]; dose 0.5 mM) | other results |
| --- | --- | --- | --- | --- | --- | --- | --- | --- | --- | --- | --- | --- | --- | --- | --- | --- | --- | --- | --- | --- | --- |
| O=C1O[C@H]([C@@H](O)CO)C(O)=C1O [AA, Ascorbic Acid, reference compound] | 53.13 ± 0.7% | 61.22 ± 0.7% | 69.18 ± 1% | 88.47 ± 0.9% | 98.03 ± 2% | – | – | – | – | – | – | – | – | – | – | – | – | – | – | – | – |
| Cc1nn(-c2ccccc2)c(Cl)c1C1Nc2ccccc2C(=O)N1c1ccccc1 (stereo not drawn) [Compound 4g, 2-(5-Chloro-3-methyl-1-phenyl-1H-pyrazol-4-yl)-3-phenyl-2,3-dihydroquinazolin-4(1H)-one] | 20.71 ± 0.2% | 20.32 ± 0.2% | 20.51 ± 0.1% | 21.16 ± 0.1% | 20.62 ± 0.5% | 65 ± 2 mM | 27 ± 1 mM | – | – | – | – | – | – | – | – | – | – | – | – | – | – |
| Cc1ccc(N2C(=O)c3ccccc3NC2c2c(C)nn(-c3ccccc3)c2Cl)cc1 (stereo not drawn) [Compound 4h, 2-(5-Chloro-3-methyl-1-phenyl-1H-pyrazol-4-yl)-3-(p-tolyl)-2,3-dihydroquinazolin-4(1H)-one] | 11.42 ± 0.03% | 11.44 ± 0.02% | 11.46 ± 0.02% | 11.48 ± 0.04% | 11.50 ± 0.07% | 44 ± 1 mM | 22 ± 1 mM | 14.5 ± 0.1 g/dL | 37.1 ± 0.1% | 15.8 ± 0.1 ρg | 44.0 ± 0.2 g/dL | 40.9 μm^3 | 9.05 10^6/mm^3 | 21.8 ± 0.03% | 5.3 10^3/mm^3 | 14.2 ± 0.25 g/dL | 37.9 ± 0.1% | 15.5 ± 0.23 ρg | 41.2 ± 0.1 g/dL | 40.1 μm^3 | RBC ([3]; dose 0.5 mM): 9.92 10^6/mm^3; RDW ([3]; dose 0.5 mM): 23.6 ± 0.02%; WBC ([3]; dose 0.5 mM): 5.6 10^3/mm^3; Alb ([3]; dose 0.3 mM): 2.7 ± 0.04 g/dL; Chlst ([3]; dose 0.3 mM): 64 ± 3.2 mg/dL; Cr ([3]; dose 0.3 mM): 0.41 ± 0.05 mg/dL; TG ([3]; dose 0.3 mM): 127 ± 1.5 mg/dL; UA ([3]; dose 0.3 mM): 61 ± 3 µM; Alb ([3]; dose 0.5 mM): 2.7 ± 0.02 g/dL; Chlst ([3]; dose 0.5 mM): 58 ± 6 mg/dL; Cr ([3]; dose 0.5 mM): 0.4 ± 0.05 mg/dL; TG ([3]; dose 0.5 mM): 109 ± 0.7 mg/dL; UA ([3]; dose 0.5 mM): 62 ± 1.5 µM |
| Cc1nn(-c2ccccc2)c(Cl)c1C1Nc2ccccc2C(=O)N1c1ccc(O)cc1 (stereo not drawn) [Compound 4i, 2-(5-Chloro-3-methyl-1-phenyl-1H-pyrazol-4-yl)-3-(4-hydroxyphenyl)-2,3-dihydroquinazolin-4(1H)-one] | 80.07 ± 0.77% | 81.18 ± 0.5% | 83.9 ± 0.1% | 85.62 ± 0.3% | 86.47 ± 0.27% | 44 ± 1 mM | <LOQ | – | – | – | – | – | – | – | – | – | – | – | – | – | – |
| Cc1nn(-c2ccccc2)c(Cl)c1C1Nc2ccccc2C(=O)N1c1ccc(Cl)cc1 (stereo not drawn) [Compound 4j, 2-(5-Chloro-3-methyl-1-phenyl-1H-pyrazol-4-yl)-3-(4-chlorophenyl)-2,3-dihydroquinazolin-4(1H)-one] | 79.9 ± 0.9% | 87.68 ± 0.7% | 93.58 ± 1% | 99.37 ± 0.7% | 102 ± 2% | – | – | 14.8 ± 0.34 g/dL | 38.6 ± 0.1% | 15.7 ± 0.2 ρg | 38.6 ± 0.2 g/dL | 40.2 μm^3 | 9.34 10^6/mm^3 | 22.5 ± 0.01% | 7.6 10^3/mm^3 | 14.8 ± 0.3 g/dL | 39.6 ± 0.08% | 15.5 ± 0.03 ρg | 38.2 ± 0.1 g/dL | 39.9 μm^3 | PLT ([3]; dose 0.3 mM): 1350 10^3/mm^3; PLT ([3]; dose 0.5 mM): 1326 10^3/mm^3; RBC ([3]; dose 0.5 mM): 9.17 10^6/mm^3; RDW ([3]; dose 0.5 mM): 22.2 ± 0.02%; WBC ([3]; dose 0.5 mM): 8 10^3/mm^3; Alb ([3]; dose 0.3 mM): 2.9 ± 0.02 g/dL; Chlst ([3]; dose 0.3 mM): 66 ± 1.4 mg/dL; Cr ([3]; dose 0.3 mM): 0.41 ± 0.07 mg/dL; TG ([3]; dose 0.3 mM): 123 ± 3 mg/dL; UA ([3]; dose 0.3 mM): 65 ± 2 µM; Alb ([3]; dose 0.5 mM): 2.8 ± 0.01 g/dL; Chlst ([3]; dose 0.5 mM): 62 ± 2.8 mg/dL; Cr ([3]; dose 0.5 mM): 0.41 ± 0.09 mg/dL; TG ([3]; dose 0.5 mM): 116 ± 3 mg/dL; UA ([3]; dose 0.5 mM): 65 ± 2 µM |
| Cc1ccc(N2C(=O)c3ccccc3NC2c2c(C)nn(-c3ccccc3)c2Cl)c(C)c1 (stereo not drawn) [Compound 4k, 2-(5-Chloro-3-methyl-1-phenyl-1H-pyrazol-4-yl)-3-(2,4-dimethylphenyl)-2,3-dihydroquinazolin-4(1H)-one] | 67.72 ± 0.2% | 67.80 ± 0.3% | 67.87 ± 0.1% | 67.95 ± 0.2% | 68.03 ± 0.1% | 29 ± 1 mM | – | 8.0 ± 0.2 g/dL | 18.1 ± 0.1% | 15.8 ± 0.1 ρg | 44.0 ± 0.2 g/dL | 44.9 μm^3 | 8.05 10^6/mm^3 | 12.2 ± 0.01% | 3.15 10^3/mm^3 | 10.9 ± 0.1 g/dL | 34.9 ± 0.2% | 15.8 ± 0.1 ρg | 41.2 ± 0.2 g/dL | 44.1 μm^3 | RBC ([3]; dose 0.5 mM): 7.92 10^6/mm^3; RDW ([3]; dose 0.5 mM): 24.8 ± 0.01%; WBC ([3]; dose 0.5 mM): 2.8 10^3/mm^3; Alb ([3]; dose 0.3 mM): 2.8 ± 0.07 g/dL; Chlst ([3]; dose 0.3 mM): 64 ± 3.2 mg/dL; Cr ([3]; dose 0.3 mM): 0.45 ± 0.05 mg/dL; TG ([3]; dose 0.3 mM): 127 ± 2.5 mg/dL; UA ([3]; dose 0.3 mM): 66 ± 2.7 µM; Alb ([3]; dose 0.5 mM): 2.8 ± 0.03 g/dL; Chlst ([3]; dose 0.5 mM): 60 ± 6 mg/dL; Cr ([3]; dose 0.5 mM): 0.42 ± 0.05 mg/dL; TG ([3]; dose 0.5 mM): 121 ± 4 mg/dL; UA ([3]; dose 0.5 mM): 67 ± 3.3 µM |
| Cc1ccc(N2C(=O)c3ccccc3NC2c2c(C)nn(-c3ccccc3)c2Cl)cc1C (stereo not drawn) [Compound 4l, 2-(5-Chloro-3-methyl-1-phenyl-1H-pyrazol-4-yl)-3-(3,4-dimethylphenyl)-2,3-dihydroquinazolin-4(1H)-one] | 60.14 ± 0.1% | 60.19 ± 0.2% | 60.25 ± 0.2% | 60.30 ± 0.1% | 60.35 ± 0.2% | – | – | – | – | – | – | – | – | – | – | – | – | – | – | – | – |
| magnolamide | – | – | – | – | – | – | – | – | – | – | – | – | – | – | – | – | – | – | – | – | IC50 [4]: 9.7 µM |
